Columns and labels:
[1] = tested on: Lewis lung carcinoma (LLC) cells; test: In vitro cytotoxic effect; assay type: cell-based; settings: 48 h, read-out: Cell viability
How it was run: (§1)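 Cells were seeded at 5×10^3 cells/well and grown 24 h at 37°C. LLC cells were grown in DMEM with 10% FBS and A549 cells in RPMI with 10% FBS. Cells were exposed to serially diluted test compound at 0.01–10 μg/mL PMX-equivalent for 48 h. WST-8 (CCK-8) was added for 2 h and absorbance read at 450 nm. Viability is % of untreated cells; mean ± SD, n=6.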

[2] = tested on: human lung carcinoma (A549) cells; test: In vitro cytotoxic effect; assay type: cell-based
How it was run: as §1

[3] = In vitro permeability across a Caco-2 cell monolayer; assay type: in vitro ADME; settings: human
How it was run: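 Caco-2 monolayers were grown on Transwell inserts (0.4 μm pores, 1.12 cm2). Test compound was applied. Transported samples were filtered (0.45 μm PVDF), and drug in them was quantified by HPLC-UV. The apparent permeability coefficient was calculated from the transported amount.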

A549 cells = test: In vitro wound-healing assay, A549 cells; assay type: cell-based, human; settings: 48 h
How it was run: (§2)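 Cells were plated at 3×10^4 cells/well on collagen-coated plates, LLC in DMEM and A549 in RPMI, each with 10% FBS. They were grown 48 h at 37°C to near-confluence. A wound maker scratched the monolayer, which was washed twice with PBS pH 7.4. Cells were then exposed to test compound at 0.01–10 μg/mL PMX-equivalent for 48 h at 37°C. Phase-contrast images every 12 h; automated edge-detection mask gave the area.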

LLC tumor-bearing mice = test: In vivo tumor growth inhibition in LLC tumor-bearing mice; set-up: species or system C57BL/6 mice
How it was run: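 Female C57BL/6 mice (20–25 g) received 1×10^6 LLC cells in 100 μL PBS pH 7.4 subcutaneously in the flank. At 80–100 mm3, mice were randomised into groups of 10 (untreated, oral daily, or IV once-weekly 20 mg/kg PMX in water). Oral groups were fasted 4 h before and 2 h after dosing. Calipers measured tumors every 3 days for 21 days; volume = a2×b×0.52. Mean ± SD, n=10.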

[4] = Parallel artificial membrane permeability assay; assay type: in vitro ADME; settings: PAMPA, pH 6.8
How it was run: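 Donor wells held test compound diluted in PBS pH 6.8 to 200 μg/mL PMX-equivalent; acceptor wells held PBS pH 6.8. Plates were incubated 5 h at room temperature, then donor and acceptor were both sampled. Permeated PMX was quantified by HPLC at 254 nm.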

[5] = In vivo pharmacokinetic study in rats; settings: Sprague Dawley, rat, plasma, po, 20 mg/kg
LLC cells = test: In vitro wound-healing assay, LLC cells; assay type: cell-based; settings: equivalent to 0.5 μg/mL (0.84 μM) PMX, 48 h
How it was run: as §2

In vitro drug release = assay type: physicochemical; settings: basket 100 rpm
[6] = once-weekly IV 20 mg/kg PMX, 3 weeks

Compound	viability at 0.08 µM [1]	viability at 0.84 µM [1]	viability at 5 µg/mL [1]	viability at 8.37 µM ([2]; Homo sapiens, A549, 48 h, read-out: Cell viability)	Papp at 5 h, 100 μg/mL [3]	Inhibition of cell proliferation/migration, fold higher than control cells (A549 cells; equivalent to 0.5 μg/mL (0.84 μM) PMX)	Wound recovery rate (A549 cells; equivalent to 1 μg/mL (1.67 μM) PMX)	Reduction in tumor volume and mass vs control mice (LLC tumor-bearing mice; once-a-day oral 20 mg/kg PMX in water, 21 days)	Tumor volume lower than control group (LLC tumor-bearing mice; [6])	Tumor volume lower than oral PMX group (LLC tumor-bearing mice; [6])	Papp at 5 h, 200 μg/mL [4]	half-life [5]	Relative wound recovery (LLC cells)	Drug dissolved within 15 min (In vitro drug release; 0.1 N HCl pH 1.2, 37°C)	Drug released within 15 min (In vitro drug release; phosphate buffer pH 6.8, 37°C)	Cell viability after the addition of excipient alone ([2]; A549 cells, excipient alone, amount matching the same molar concentration of PMX)
Nc1nc2[nH]cc(CCc3ccc(C(=O)N[C@@H](CCC(=O)O)C(=O)O)cc3)c2c(=O)[nH]1 [PMX, N-[4-[2-(2-amino-3,4-dihydro-4-oxo-7H-pyrrolo[2,3-d]pyrimidin-5-yl)-ethyl]-benzoyl]-L-glutamic acid]	< 80%	45.4%	29.8%	52.2%	0.498 ± 0.096 ×10⁻⁶ cm/s	1.28 fold	54.0%±5.09%	did not show significant reductions in the tumor volume and mass	49%	46%	0.665 ± 0.207 ×10⁻⁶ cm/s	7.03 ± 1.61 h	57.5%±5.76%	More than 90%	More than 90%	–
2-hydroxypropyl-beta-cyclodextrin [HP-beta-CD]	–	–	–	–	–	–	–	–	–	–	–	–	–	–	–	> 80%

— publication PMC5995301 (International Journal of Nanomedicine, 2018)
